Reference: ChEMBL document CHEMBL3621094, “Effect of alkyl group on transnitrosation of N-nitrosothiazolidine thiocarboxamides” (Bioorg Med Chem, 2015)

Tests used:
Format in all cases: physicochemical
[1] = Transnitrosation activity assessed as pseudo first order rate constant at 0.45 mM in presence of 5 mM GSH at pH 2 at 37 degC under dark condition; details: pH 2, 450 µM
Procedure, shortened: (§1)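 Pseudo-first-order kobs for GSNO formation was measured at 0.45 mM N-nitrosamine, 5.0 mM GSH with DTPA, and 37 °C, with pH set by HCl (pH-rate profile 1.4–3.3). kobs was the least-squares slope of the initial linear part of ln{[GSNO∞]/([GSNO∞]−[GSNO])} versus time, taking GSNO∞ as the initial nitroso compound level (0.45 mM). There were three separate trials.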

[2] = Transnitrosation activity assessed as pseudo first order rate constant at 0.45 mM in presence of 5 mM GSH at pH 1.5 at 37 degC under dark condition; details: pH 1.5, 450 µM; procedure, shortened: as §1
[3] = Transnitrosation activity assessed as pseudo first order rate constant at 0.45 mM in presence of 5 mM GSH at pH 3.4 at 37 degC under dark condition; details: pH 3.4, 450 µM
[4] = Transnitrosation activity assessed as pseudo first order rate constant at 0.45 mM in presence of 5 mM GSH at pH 1.4 at 37 degC under dark condition; details: pH 1.4, 450 µM; procedure, shortened: as §1
[5] = Transnitrosation activity assessed as S-nitrosoglutathione yield at 0.45 mM in presence of 5 mM GSH at pH 1.5 at 37 degC under dark condition after 24 hrs; details: pH 1.5, 24 h, 450 µM
Procedure, shortened: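 Reaction run at 0.45 mM N-nitrosamine and 5.0 mM GSH, with DTPA, at pH 1.5 (HCl) and 37 °C in the dark. After 24 h, yield was calculated as GSNO formed divided by N-nitrosamine consumed.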

[6] = Transnitrosation activity assessed as compound consumption level at 0.45 mM in presence of 5 mM GSH at pH 1.5 at 37 degC under dark condition after 24 hrs; details: pH 1.5, 24 h, 450 µM
Procedure, shortened: (§2)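 Nitrosamine (4.5 mM acetonitrile stock, 0.45 mM final) added to GSH (5.0 mM) with DTPA. The mixture was acidified to pH 1.5 with 0.1 M HCl and held at 37 °C in the dark. GSNO formation was followed against time, and data were taken after 24 h.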

[7] = Transnitrosation activity assessed as pseudo first order rate constant at 0.45 mM in presence of 5 mM GSH at pH 2.2 at 37 degC under dark condition; details: pH 2.2, 450 µM; procedure, shortened: as §1
[8] = Transnitrosation activity assessed as pseudo first order rate constant at 0.45 mM in presence of 5 mM GSH at pH 1.7 at 37 degC under dark condition; details: pH 1.7, 450 µM; procedure, shortened: as §1
[9] = Transnitrosation activity assessed as pseudo first order rate constant at 0.45 mM in presence of 5 mM GSH at pH 2.8 at 37 degC under dark condition; details: pH 2.8, 450 µM; procedure, shortened: as §1
[10] = Transnitrosation activity assessed as S-nitrosoglutathione level at 0.45 mM in presence of 5 mM GSH at pH 1.5 at 37 degC under dark condition; details: pH 1.5, 450 µM; procedure, shortened: as §2

SMILES | log K [1] | K [2] | log K [3] | log K [4] | Activity [5] | Activity [6] | log K [7] | log K [8] | log K [9] | Activity [10]
NC(=S)C1CSCN1N=O (stereo not drawn) | -5.24 | 1301 ×10⁻⁷ /s | -6.37 | -3.73 | 95% | 0.45 mM | -4.73 | -4.24 | -6.16 | 0.43 mM
CNC(=S)C1CSCN1N=O (stereo not drawn) |  | 464 ×10⁻⁷ /s |  |  | 85% | 0.45 mM |  |  |  | 0.38 mM
CN(C)C(=S)C1CSCN1N=O (stereo not drawn) |  | 405 ×10⁻⁷ /s |  |  | 84% | 0.45 mM |  |  |  | 0.38 mM
